In the library only some 1.3% were active in any assay of this set; here they are far more common.
SKN-1 inh: suppressors of acrylamide-induced Pgst-4::GFP reporter in worms, primary screen, SKN-1 inhibitor project, whole organism, uHTS, GFP/RFP fluorescence ratio, strain VP596. inhibition, % at 21.8 µM. C. elegans VP596 Pgst-4::GFP/RFP ratio, 24 h. 360,000 compounds, 0.49% hits;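 active means interference check ratio from 0.5 to 1.5 plus GFP to RFP signal ratio inhibition reaching or exceeding a fixed threshold, cut at about 30% in these data, passing the limit was not always enough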
FAS-TE inh: FAS thioesterase domain inhibitors, primary screen, biochemical, fluorescence intensity, uHTS; AID 602261, 2012; inhibition, % at 15 µM; 360,000 compounds, 0.67% hits; recombinant FAS-TE, OMFH fluorogenic substrate, fluorescence endpoint; Fatty acid synthase (Homo sapiens), P49327;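 active means compounds whose normalised, plate-corrected inhibition of enzyme fluorescence in the single-dose primary screen is 50% or more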;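 further: 0% = DMSO with enzyme and 100% = substrate without enzyme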
DAGLB inh: DAGLB lipase inhibitors, primary screen, biochemical, fluorescence, HTS; HEK293T DAGLB membrane lysate, EnzChek fluorogenic substrate; inhibition, % at 5.17 µM; 340,000 compounds, 0.059% hits; in the data active means inhibition above about 34%;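 further: 0% = enzyme with vehicle and 100% = wells lacking enzyme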
iPSC survival up: enhancers of single-cell hiPSC survival, primary screen, ATPlite luminescence. 100% = ROCK inhibitor wells, 0% = DMSO. survival enhancement, % at 20 µM. 360,000 compounds, 0.044% hits. AID 602274, 2012; in the data active means survival enhancement above about 18%;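 further: cells exposed to compounds for 16 hours before the ATP read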
MT1-MMP act inh: blockers of MT1-MMP proenzyme processing, primary screen, HT1080 RFP-PRO-GFP cells, GFP/RFP fluorescence. Matrix metalloproteinase-14 (Homo sapiens), P50281. GFP/RFP ratio fluorescence, overnight; percent of plate control window, DMSO zero. GFP/RFP ratio change, % at 20 µM. 360,000 compounds, 0.061% hits;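 active means GFP/RFP ratio change of at least 30% with cell ATP level not reduced by more than half and red fluorescence within 50% of control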
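Material: RFP-PRO-GFP reporter HT1080 cells. Dosing: single-point 20 µM compound, 1% DMSO. Controls: DMSO and RFP-L50D-GFP cell wells. Timing: cells overnight before dosing, compound overnight, 37 °C, 5% CO2. Measure: GFP/RFP fluorescence ratio.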
MT1-MMP act val: MT1-MMP activation inhibitors, hit retest, confirmation, single concentration, fluorescence, HT1080 RFP-PRO-GFP cells; inhibition, % at 20 µM; shares compounds with MT1-MMP act inh; GFP and RFP fluorescence ratio, overnight; AID 652235, 2013; 200 compounds, 10% hits;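 active means inhibition of at least 50% in the primary cell screen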
* marks the source's active call; other numbers are inactive results; / = no result given.

SMILES	SKN-1 inh	FAS-TE inh	DAGLB inh	iPSC survival up	MT1-MMP act inh	MT1-MMP act val
COc1ccccc1NC(=O)CCN1C(=O)/C(=C\c2cc(OC)c(OC)c(OC)c2)SC1=S	5	12	2	0	36*	20
O=C(Nc1ccc2c(c1)OCO2)C1CCN(C(=O)c2ccc(Br)cc2)CC1	-13	12	0	3	8	/
COc1cccc(C2=Nc3cccc4cccc(c34)N2)c1	15	18	10	2	37*	7
O=C(NNc1c2ccccc2nc2ccccc12)c1ccc(Cl)cc1	41*	3	7	0	40*	26
C/C(=C/c1oc2ccc(O)cc2c1[N+](=O)[O-])N(C)C	13	-2	10	0	43*	32
O=C1CSC(=S)N1CC1CCCO1 (centres undefined)	2	-3	-1	2	35*	1
CCCCCCC1CC(/C(C)=N\NC(N)=O)OC1=O (centres undefined)	20	-13	1	1	-1	/
Nc1ccc(N2CCN(C(=O)c3cccs3)CC2)cc1	48*	-2	7	-3	33*	1
CC1=NN(c2ccccc2)C(=O)/C1=C/C=C/C=C/N(C)C	66*	-2	15	-2	40*	38
COc1ccc(C(=O)NCc2ccc3c(c2)cc(C)n3C)cc1	44*	-6	4	2	31*	2
COC(=O)c1cn(-c2nc3ccccc3s2)nn1	18	-5	/	0	6	/
O=C1NC[C@@H](CCCCN2CCN(CCc3ccc(O)cc3)C(=O)C2=O)N(CCc2ccc(O)cc2)C1=O	-5	-10	/	-1	5	/
CCOC(=O)N(C)c1c(CC)nc2c(OCc3ccccc3)cccn12	-5	-5	/	1	-4	/
O=C(O)c1cccc(N2C(=O)CSC2=S)c1	4	-7	0	0	36*	8
CCOC(=O)c1ccccc1N1C(=O)CSC1=S	10	-3	0	0	30*	4
COc1ccc(C2=Cc3ccccc3C(CC(=O)C3CC3)N2c2ccc(-c3cc(OC)c(OC)c(OC)c3)cc2)cc1 (centres undefined)	12	10	/	0	2	/
Cc1cc2ccccc2n1CCNC(=O)C1CC1	47*	-5	3	-3	32*	2
CC[n+]1c(/C=C(\C)Nc2ccccc2)sc2ccccc21	11	-6	1	-2	-2	/
CC(=O)Nc1cc(-c2cccc(C(=O)NCCN(C)C)c2)cn2c(-c3cccc(C(F)(F)F)c3)cnc12	-4	-18	/	-3	-10	/
CC1=C(C(=O)N(C)C)CC(CC(=O)NCc2cccc3ccccc23)C(=O)N1CCCN1CCCC1=O (centres undefined)	2	-9	2	0	-5	/
O=S(=O)(O)c1cc(Cl)cc(N=Nc2ccc(O)cc2O)c1O	89	2	-64	1	62*	46
CC[n+]1c(/C=C/Nc2ccccc2)sc2ccccc21	39*	-13	2	-1	38*	41
CCn1c(C)c(C2=CCN(S(=O)(=O)c3ccc(C)cc3)CC2)c2ccccc21	63	3	-4	1	31*	5
CCC(=O)N1CCC2(CC1)Oc1ccc(Cl)cc1C(=O)C21CC(c2ccccc2)=NO1 (centres undefined)	14	11	2	1	3	/
O=C(Nc1nc(-c2ccccc2)c(-c2ccccc2)s1)c1ccc(S(=O)(=O)N2CCCCC2)cc1	-3	36	2	-1	-18	/
SMILES	SKN-1 inh	FAS-TE inh	DAGLB inh	iPSC survival up	MT1-MMP act inh	MT1-MMP act val
O=c1cnc2ccccc2n1Cc1ccccc1	5	-7	-3	0	0	/
CCc1nc2c(OCc3ccc(Cl)cc3)cccn2c1N(C)C(=O)c1ccc2c(c1)OCO2	10	15	/	0	-3	/
CCOC(=O)C1=C(CSc2nc(CC)c(C)cc2C#N)OC(N)=C(C#N)C1c1ccccc1 (centres undefined)	8	6	-6	4	-26	/
Cc1ccc(C2CC(=O)Oc3cc(O)ccc32)cc1 (centres undefined)	35*	-12	0	0	38*	16
O=C(O)c1ccccc1C(=O)Nc1ccc(Nc2ccccc2)cc1	4	0	5	3	33*	11
O=C(Nc1ccc(Nc2ccccc2)cc1)c1ccc(Cl)c([N+](=O)[O-])c1	-3	36	5	0	6	/
CC(C)=CCC[C@H](C)CC1Cc2[nH]c(=S)[nH]c(=O)c2C(c2ccc(Cl)cc2)O1 (some centres undefined)	0	26	/	0	12	/
Cc1cc(C(=O)NNC(=O)c2ccc(Cl)cc2)c2ccccc2n1	-12	-5	-3	-1	1	/
Oc1ccc(N=Nc2cccc(C(F)(F)F)c2)cc1C=Nc1ccc(N2CCOCC2)cc1	7	23	5	-2	45*	14
CCn1c(O)c(/C=N/n2cnnc2)sc1=S	2	-10	-3	4	30*	3
O=c1[nH]cnc2sc(-c3ccccc3)cc12	18	0	-2	-2	34*	1
CNc1c(C(=O)O)ccc2c1C(=O)c1ccccc1C2=O	16	-2	10	4	34*	26
Cc1cn([C@H]2C[C@H](O)[C@@H](CCC(=O)NCCc3cccs3)O2)c(=O)[nH]c1=O	1	-13	/	0	1	/
CN1/C(=C\C(=O)C(F)F)C(C)(C)c2ccccc21	-1	-3	-2	4	6	/
c1ccc(-c2csc(N3CCSCC3)n2)cc1	29	12	-8	-1	0	/
CCCS(=O)(=O)NC(=O)C1(C)CCN(C(=O)c2ccccc2Br)C1 (centres undefined)	-1	-10	/	10	2	/
COc1ccc(-c2nnc(NC(=O)CSc3ccc(Cl)cc3)s2)cc1OC	9	-8	1	-1	37*	6
Cc1c(NC(=S)/C=C2\N(C)c3ccccc3C2(C)C)c(=O)n(-c2ccccc2)n1C	12	-7	2	-1	33*	13
COc1cc(/C=C(\C(=O)O)c2ccc(S(=O)(=O)N3CCCC3)s2)ccc1OCCC(C)C	4	4	6	-1	-9	/
Cc1ccc(NC(=S)NCc2ccc3c(c2)cc(C)n3C)c(C)c1	28	-38	0	0	33*	6
O=C(O)c1cccc2[nH]c(C(F)(F)F)nc12	-20	-5	2	-1	3	/
CNc1ccccc1C(C)(C)c1cc(-c2cccc(Br)c2)no1	73	15	-8	0	62*	54*
COc1ccccc1NC(=O)c1ccc(S(=O)(=O)N(C)c2ccccc2OC)cc1	2	22	-5	2	35*	10
CC1=C/C(=C(/c2cc(C)c(O)c(Br)c2)c2ccccc2S(=O)(=O)O)C=C(Br)C1=O	51*	6	15	0	63*	50*

Screens: PubChem, several laboratories
